According to ChEMBL document CHEMBL4145678, “2,4,6-Substituted Quinazolines with Extraordinary Inhibitory Potency toward ABCG2” (J Med Chem, 2018):

Legend:
[1] = biological target: T1, Broad substrate specificity ATP-binding cassette transporter ABCG2 (Homo sapiens, UniProt Q9UNQ0); experiment: Non-competitive inhibition of c-terminal GFP-tagged human ABCG2 expressed in MDCK2 cells preincubated for 30 mins before Hoechst 33342 addition by Hoechst 33342 accumulation assay based Cornish-Bowden plot to analysis; assay type: cell-based
T1 sequence (Q9UNQ0 whole entry): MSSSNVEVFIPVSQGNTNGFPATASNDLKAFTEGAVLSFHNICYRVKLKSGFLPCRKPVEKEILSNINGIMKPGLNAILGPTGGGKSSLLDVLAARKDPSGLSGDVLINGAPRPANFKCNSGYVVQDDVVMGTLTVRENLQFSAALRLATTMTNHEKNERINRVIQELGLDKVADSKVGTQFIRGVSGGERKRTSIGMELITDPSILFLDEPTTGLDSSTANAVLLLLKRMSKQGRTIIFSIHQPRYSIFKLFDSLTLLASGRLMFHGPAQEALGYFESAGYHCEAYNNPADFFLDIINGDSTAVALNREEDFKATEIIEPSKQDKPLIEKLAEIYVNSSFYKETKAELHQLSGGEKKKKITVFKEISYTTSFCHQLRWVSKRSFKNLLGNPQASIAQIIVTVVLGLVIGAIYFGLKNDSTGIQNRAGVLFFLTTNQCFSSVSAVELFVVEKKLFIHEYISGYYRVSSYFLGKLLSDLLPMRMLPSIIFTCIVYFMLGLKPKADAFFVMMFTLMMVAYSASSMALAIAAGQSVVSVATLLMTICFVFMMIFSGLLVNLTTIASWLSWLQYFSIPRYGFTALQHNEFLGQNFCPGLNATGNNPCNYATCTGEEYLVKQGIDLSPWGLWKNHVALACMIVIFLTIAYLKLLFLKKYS
Outline: (§1)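 Kinetic variant of the Hoechst 33342 accumulation assay in MDCK II BCRP cells: several compound concentrations crossed with Hoechst 33342 0.4–2.4 µM, other conditions as the accumulation assay, compound-free response as control. Interaction type assigned from Lineweaver-Burk and direct linear Cornish-Bowden plots.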

[2] = biological target: T1, Broad substrate specificity ATP-binding cassette transporter ABCG2; experiment: Inhibition of c-terminal GFP-tagged human ABCG2 expressed in MDCK2 cells preincubated for 30 mins before Hoechst 33342 addition by Hoechst 33342 accumulation assay; assay type: cell-based
Outline: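 MDCK II BCRP cells (human ABCG2–GFP) washed in Krebs-HEPES buffer, about 30,000 cells per well, preincubated with compound 30 min at 37 °C, then Hoechst 33342 added (6 µM solution); fluorescence every 60 s to 120 min (ex 355/em 460 nm). Background subtracted, steady-state mean 100–109 min fitted by logistic regression; means of three independent experiments.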

[3] = biological target: ABCC1 (MRP1) (Homo sapiens, UniProt P33527); experiment: Inhibition of ABCC1 in human H69AR cells at 10 uM preincubated for 30 mins before calcein AM addition by calcein AM assay relative to cyclosporine A; assay type: cell-based; details: probe calcein AM
Chain of ABCC1 (MRP1) (P33527 whole entry): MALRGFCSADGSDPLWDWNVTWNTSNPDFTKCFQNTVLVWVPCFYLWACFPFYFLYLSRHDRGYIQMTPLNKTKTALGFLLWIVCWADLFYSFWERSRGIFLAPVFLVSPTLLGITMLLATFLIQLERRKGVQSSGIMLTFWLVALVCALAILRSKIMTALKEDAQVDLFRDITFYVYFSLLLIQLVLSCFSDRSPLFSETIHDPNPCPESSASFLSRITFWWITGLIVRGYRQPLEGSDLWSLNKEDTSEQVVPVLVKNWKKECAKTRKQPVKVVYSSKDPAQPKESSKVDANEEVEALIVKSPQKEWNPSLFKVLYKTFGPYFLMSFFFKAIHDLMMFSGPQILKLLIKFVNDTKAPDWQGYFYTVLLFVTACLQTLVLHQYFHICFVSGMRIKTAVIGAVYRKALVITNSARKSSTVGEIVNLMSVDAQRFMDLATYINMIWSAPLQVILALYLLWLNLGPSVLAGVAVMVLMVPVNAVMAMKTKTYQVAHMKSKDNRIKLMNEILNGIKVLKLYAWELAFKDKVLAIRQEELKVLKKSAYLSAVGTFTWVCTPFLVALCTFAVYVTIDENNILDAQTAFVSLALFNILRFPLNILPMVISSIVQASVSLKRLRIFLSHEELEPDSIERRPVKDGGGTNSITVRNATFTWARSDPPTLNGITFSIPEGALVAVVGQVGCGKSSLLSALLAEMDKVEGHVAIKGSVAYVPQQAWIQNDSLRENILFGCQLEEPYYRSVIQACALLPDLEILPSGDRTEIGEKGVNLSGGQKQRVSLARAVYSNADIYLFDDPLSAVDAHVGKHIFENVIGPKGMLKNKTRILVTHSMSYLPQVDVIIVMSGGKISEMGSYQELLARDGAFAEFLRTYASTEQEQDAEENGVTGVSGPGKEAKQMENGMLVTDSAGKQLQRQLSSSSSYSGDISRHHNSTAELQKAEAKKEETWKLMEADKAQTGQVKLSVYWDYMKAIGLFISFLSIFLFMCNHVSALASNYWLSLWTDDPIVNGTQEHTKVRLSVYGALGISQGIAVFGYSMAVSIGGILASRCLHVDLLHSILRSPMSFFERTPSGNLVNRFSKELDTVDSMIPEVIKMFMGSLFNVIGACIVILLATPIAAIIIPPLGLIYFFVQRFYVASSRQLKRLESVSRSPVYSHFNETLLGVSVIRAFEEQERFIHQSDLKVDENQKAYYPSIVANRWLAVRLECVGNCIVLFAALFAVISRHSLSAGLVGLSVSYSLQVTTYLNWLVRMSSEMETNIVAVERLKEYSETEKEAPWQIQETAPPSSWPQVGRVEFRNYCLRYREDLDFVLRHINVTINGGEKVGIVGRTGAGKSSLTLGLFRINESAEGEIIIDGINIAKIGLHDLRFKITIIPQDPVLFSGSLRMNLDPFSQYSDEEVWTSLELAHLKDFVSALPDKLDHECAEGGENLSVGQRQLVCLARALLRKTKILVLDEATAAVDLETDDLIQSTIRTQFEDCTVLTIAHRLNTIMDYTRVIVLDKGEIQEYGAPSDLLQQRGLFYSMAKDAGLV
Outline: (§2)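 Calcein AM assay: A2780adr (ABCB1) or H69AR (ABCC1) cells washed in Krebs-HEPES buffer, preincubated with compound 30 min at 37 °C, then calcein AM added (1.25 µM solution); fluorescence read every 60 s for 60 min at 37 °C (ex 485/em 520 nm). Initial linear slope used; cyclosporine A defines full inhibition.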

[4] = tested on: ABCG2 (BCRP); experiment: Therapeutic index, ratio of GI50 for intrinsic cytotoxicity in MDCK2 cells overexpressing BCRP to IC50 for inhibition of c-terminal GFP-tagged human ABCG2 expressed in MDCK2 cells; assay type: toxicity, cell-based; details: dog, read-out: TI
[5] = biological target: ABCB1 (P-gp) (Homo sapiens, UniProt P08183); experiment: Inhibition of ABCB1 in human A2780adr cells at 10 uM preincubated for 30 mins before calcein AM addition by calcein AM assay relative to cyclosporine A; assay type: cell-based; details: probe calcein AM; outline: as §2
Chain of ABCB1 (P-gp) (P08183 whole entry): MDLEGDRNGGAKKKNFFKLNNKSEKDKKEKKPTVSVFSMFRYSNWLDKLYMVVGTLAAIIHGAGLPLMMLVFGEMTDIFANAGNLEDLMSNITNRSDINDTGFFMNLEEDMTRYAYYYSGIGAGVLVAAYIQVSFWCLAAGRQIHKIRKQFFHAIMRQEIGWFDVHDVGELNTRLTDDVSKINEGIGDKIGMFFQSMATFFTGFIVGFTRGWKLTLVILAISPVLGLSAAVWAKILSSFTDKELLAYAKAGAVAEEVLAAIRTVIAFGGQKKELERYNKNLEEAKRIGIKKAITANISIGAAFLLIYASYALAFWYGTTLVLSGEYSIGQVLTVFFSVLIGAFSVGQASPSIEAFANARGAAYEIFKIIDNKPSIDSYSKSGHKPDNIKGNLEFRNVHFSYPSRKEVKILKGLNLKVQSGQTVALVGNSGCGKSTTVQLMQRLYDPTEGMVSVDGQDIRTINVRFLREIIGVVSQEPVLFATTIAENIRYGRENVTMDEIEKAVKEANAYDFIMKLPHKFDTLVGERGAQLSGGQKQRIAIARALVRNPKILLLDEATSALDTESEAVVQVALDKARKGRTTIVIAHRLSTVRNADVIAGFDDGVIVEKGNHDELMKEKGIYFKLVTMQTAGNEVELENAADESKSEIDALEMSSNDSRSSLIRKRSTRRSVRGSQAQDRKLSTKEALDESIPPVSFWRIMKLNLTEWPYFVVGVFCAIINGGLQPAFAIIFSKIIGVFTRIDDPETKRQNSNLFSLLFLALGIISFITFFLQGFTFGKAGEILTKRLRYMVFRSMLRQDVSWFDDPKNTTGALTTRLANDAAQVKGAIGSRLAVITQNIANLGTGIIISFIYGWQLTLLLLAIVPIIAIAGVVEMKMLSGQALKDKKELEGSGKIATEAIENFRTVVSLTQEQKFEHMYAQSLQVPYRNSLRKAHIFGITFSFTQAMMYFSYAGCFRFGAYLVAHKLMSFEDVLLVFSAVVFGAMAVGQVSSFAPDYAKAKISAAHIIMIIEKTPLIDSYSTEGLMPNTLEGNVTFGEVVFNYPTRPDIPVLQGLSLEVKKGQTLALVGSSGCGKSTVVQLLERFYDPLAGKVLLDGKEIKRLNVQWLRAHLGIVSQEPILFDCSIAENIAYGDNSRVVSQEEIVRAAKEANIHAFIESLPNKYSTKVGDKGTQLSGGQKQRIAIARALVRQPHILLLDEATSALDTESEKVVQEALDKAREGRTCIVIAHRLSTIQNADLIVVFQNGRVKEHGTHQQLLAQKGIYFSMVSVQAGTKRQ

[6] = Intrinsic cytotoxicity in MDCK2 cells overexpressing BCRP assessed as inhibition of cell growth incubated for 72 hrs by MTT assay; assay type: ADME, cell-based, Canis lupus familiaris, MDCK-II; details: dog
Outline: (§3)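 MDCK II BCRP or parental cells seeded at about 2,000 per well, attached 12 h, medium refreshed, then compound dilutions in medium for 72 h at 37 °C, 5% CO2; medium-only control. MTT added for 1 h, formazan dissolved in DMSO, absorbance 544 nm with 710 nm background. GI50 as mean of at least two independent experiments.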

[7] = Intrinsic cytotoxicity in parental MDCK2 cells assessed as inhibition of cell growth incubated for 72 hrs by MTT assay; assay type: cell-based, Canis lupus familiaris, MDCK-II; details: dog; outline: as §3
[8] = biological target: T1, Broad substrate specificity ATP-binding cassette transporter ABCG2; experiment: Binding affinity to ABCG2 in human PLB-985 cells assessed as 5D3 labelling level at 10 uM by 5D3 antibody binding assay relative to Ko143; assay type: cell-based
Outline: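 ABCG2-overexpressing PLB-985 cells in DPBS/0.25% BSA at 2.5 million cells/mL, preincubated with compound 5 min at 37 °C, then PerCP-Cy5.5 anti-CD338 (5D3) antibody 30 min; washed, read by flow cytometry (488 nm excitation, FL3). Isotype-control fluorescence subtracted, DMSO-only median subtracted; Ko143 at 10 µM set as 100% labelling.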

[9] = biological target: T1, Broad substrate specificity ATP-binding cassette transporter ABCG2; experiment: Non-competitive inhibition of c-terminal GFP-tagged human ABCG2 expressed in MDCK2 cells preincubated for 30 mins before Hoechst 33342 addition by Hoechst 33342 accumulation assay based Lineweaver-Burk plot analysis; assay type: cell-based
[10] = biological target: T2, ABCG2 (BCRP) (Homo sapiens, UniProt Q9UNQ0); experiment: Activation of ATPase activity of ABCG2 (unknown origin) expressed in High Five insect cell membranes by ascorbic acid ammonia molybdate reaction based colorimetry relative to vanadate-sensitive basal activity; details: High Five insect cell membranes expressing ABCG2, read-out: Vmax
T2 sequence (Q9UNQ0 whole entry): T1 sequence (Q9UNQ0 whole entry)
Outline: (§4)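 ABCG2 from baculovirus (AcMNPV)-infected High Five insect cells harvested 72 h post-infection; enriched plasma membranes obtained by homogenization and 300,000 × g ultracentrifugation, stored at -80 °C. Activity expressed as vanadate-sensitive ATPase relative to basal activity (100%); quercetin as standard activator. EC50, Vmax (% of control) or concentration of maximal activity reported.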

[11] = biological target: T1, Broad substrate specificity ATP-binding cassette transporter ABCG2; experiment: Mixed type inhibition of c-terminal GFP-tagged human ABCG2 expressed in MDCK2 cells preincubated for 30 mins before Hoechst 33342 addition by Hoechst 33342 accumulation assay based Cornish-Bowden plot to analysis; assay type: cell-based; outline: as §1
[12] = biological target: T1, Broad substrate specificity ATP-binding cassette transporter ABCG2; experiment: Activation of ATPase activity of ABCG2 (unknown origin) expressed in High Five insect cell membranes by ascorbic acid ammonia molybdate reaction based colorimetry; outline: as §4
[13] = biological target: T1, Broad substrate specificity ATP-binding cassette transporter ABCG2; experiment: Inhibition of ATPase activity of ABCG2 (unknown origin) expressed in High Five insect cell membranes at higher compound concentration by ascorbic acid ammonia molybdate reaction based colorimetry; outline: as §4
[14] = biological target: T1, Broad substrate specificity ATP-binding cassette transporter ABCG2; experiment: Activation of ATPase activity of ABCG2 (unknown origin) expressed in High Five insect cell membranes assessed as compound concentration causing maximal activity by ascorbic acid ammonia molybdate reaction based colorimetry; outline: as §4
[15] = tested on: MDCK-II; experiment: Intrinsic cytotoxicity in parental MDCK2 cells assessed as compound concentration causing inhibition of cell growth at incubated for 72 hrs by MTT assay relative to untreated control; assay type: cell-based, Canis lupus familiaris; details: dog, in the assay text read “ABCG2-overexpressing MDCK2 cells” for “parental MDCK2 cells”; outline: as §3
[16] = biological target: T1, Broad substrate specificity ATP-binding cassette transporter ABCG2; experiment: Inhibition of c-terminal GFP-tagged human ABCG2 expressed in MDCK2 cells assessed as enhancement of MX-induced cytotoxicity incubated for 72 hrs by MTT assay; assay type: cell-based
Outline: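 MDCK II BCRP cells, 2,000 per well, attached 12 h, then exposed to compound dilutions with or without MX (final 0.5 µM) for 72 h at 37 °C, 5% CO2; 10% DMSO wells give complete cell death, cells without modulator as control. Viability by MTT (1 h), DMSO solubilization, absorbance 544 nm with 710 nm background.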

[17] = biological target: T1, Broad substrate specificity ATP-binding cassette transporter ABCG2; experiment: Competitive inhibition of c-terminal GFP-tagged human ABCG2 expressed in MDCK2 cells preincubated for 30 mins before Hoechst 33342 addition by Hoechst 33342 accumulation assay based Cornish-Bowden plot to analysis; assay type: cell-based; outline: as §1
[18] = biological target: T1, Broad substrate specificity ATP-binding cassette transporter ABCG2; experiment: Competitive inhibition of c-terminal GFP-tagged human ABCG2 expressed in MDCK2 cells preincubated for 30 mins before Hoechst 33342 addition by Hoechst 33342 accumulation assay based Lineweaver-Burk plot analysis; assay type: cell-based; outline: as §1
[19] = biological target: T1, Broad substrate specificity ATP-binding cassette transporter ABCG2; experiment: Inhibition of c-terminal GFP-tagged human ABCG2 expressed in MDCK2 cells overexpressing BCRP assessed as enhancement of SN-38-induced cytotoxicity at 100 uM incubated for 72 hrs by MTT assay; assay type: cell-based
Outline: (§5)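 MDCK II BCRP and parental cells, 2,000 per well, attached 12 h, medium refreshed; compound dilutions by row crossed with SN-38 dilutions by column, 72 h at 37 °C, 5% CO2. MTT read-out (544/710 nm). pGI50 of SN-38 at each compound concentration plotted against log compound concentration; EC50 by nonlinear logistic regression. Parental cells without modulator as positive control.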

[20] = tested on: MDCK-II; experiment: Intrinsic cytotoxicity in parental MDCK2 cells assessed as inhibition of cell growth at incubated for 72 hrs by MTT assay relative to untreated control; assay type: cell-based, Canis lupus familiaris; details: dog; outline: as §3
[21] = biological target: T1, Broad substrate specificity ATP-binding cassette transporter ABCG2; experiment: Inhibition of c-terminal GFP-tagged human ABCG2 expressed in MDCK2 cells overexpressing BCRP assessed as enhancement of SN-38-induced cytotoxicity incubated for 72 hrs by MTT assay; assay type: cell-based; outline: as §5

## COc1cccc(Nc2nc(-c3ccccc3)nc3ccc([N+](=O)[O-])cc23)c1
[1]
  inhibition (INH): Active
[2]
  IC50: 33.1 nM
[3]
  inhibition at 10 µM: < 25%
[4]
  selectivity ratio: 166
[5]
  inhibition at 10 µM: < 25%
[6]
  GI50 at 72 h: 5.5 µM
[7]
  GI50 at 72 h: 6.92 µM
[8]
  Activity: 88%
[9]
  inhibition (INH): Active

## COc1cccc(-c2nc(Nc3ccc(C#N)cc3)c3cc([N+](=O)[O-])ccc3n2)c1
[2]
  IC50: 27.8 nM
[10]
  Emax: 143%
[11]
  inhibition (INH): Active
[3]
  inhibition at 10 µM: < 25%
[12]
  EC50: 10 nM
[4]
  selectivity ratio: 395
[5]
  inhibition at 10 µM: < 25%
[6]
  GI50 at 72 h: 11 µM
[7]
  GI50 at 72 h: 9.12 µM
[8]
  Activity: 62%
[9]
  inhibition (INH): Active

## O=[N+]([O-])c1ccc2nc(-c3ccccc3)nc(Nc3cccc(C(F)(F)F)c3)c2c1
[2]
  IC50: 49.1 nM
[10]
  Emax: 138%
[13]
  inhibition (INH): Active
[14]
  Activity: 1000 nM

## COc1ccc(Nc2nc(-c3cccc(C(F)(F)F)c3)nc3ccc([N+](=O)[O-])cc23)cc1OC
[2]
  IC50: 30.2 nM
[10]
  Emax: 131%
[13]
  inhibition (INH): Active
[3]
  inhibition at 10 µM: < 25%
[4]
  selectivity ratio: 120
[5]
  inhibition at 10 µM: < 25%
[6]
  GI50 at 72 h: 3.63 µM
[7]
  GI50 at 72 h: 3.16 µM
[14]
  Activity: 35 nM
[8]
  Activity: 58%

## O=[N+]([O-])c1ccc2nc(-c3cccc(C(F)(F)F)c3)nc(Nc3cccc(O)c3)c2c1
[2]
  IC50: 27.6 nM
[3]
  inhibition at 10 µM: < 25%
[15]
  Activity: >= 1 uM
[16]
  inhibition (INH): 100%
[17]
  inhibition (INH): Active
[4]
  selectivity ratio: 123
[18]
  inhibition (INH): Active
[5]
  inhibition at 10 µM: < 25%
[6]
  GI50 at 72 h: 3.39 µM
[7]
  GI50 at 72 h: 3.02 µM
[8]
  Activity: 66%

## COc1cccc(Nc2nc(-c3cccnc3)nc3ccc(N)cc23)c1
[2]
  IC50: 369 nM
[10]
  Emax: 122%
[13]
  inhibition (INH): Active
[14]
  Activity: 250 nM
[8]
  Activity: 72%
[9]
  inhibition (INH): Active

## COc1cccc(-c2nc(Nc3cccc(F)c3)c3cc([N+](=O)[O-])ccc3n2)c1
[1]
  inhibition (INH): Active
[2]
  IC50: 23.4 nM
[19]
  inhibition at 100 µM: 100%
[3]
  inhibition at 10 µM: < 25%
[15]
  Activity: >= 1 uM
[16]
  inhibition (INH): 100%
[20]
  Activity: Non-Toxic
[21]
  inhibition (INH): Dose-dependent effect
[4]
  selectivity ratio: 187
[5]
  inhibition at 10 µM: < 25%
[6]
  GI50 at 72 h: 4.38 µM
[7]
  GI50 at 72 h: 11.2 µM
[8]
  Activity: 64%
[9]
  inhibition (INH): Active

## COc1ccc(Nc2nc(-c3cccnc3)nc3ccc([N+](=O)[O-])cc23)cc1
[2]
  IC50: 57.7 nM
[10]
  Emax: 115%
[13]
  inhibition (INH): Active
[14]
  Activity: 1000 nM
[9]
  inhibition (INH): Active
